Assay results of several laboratories.
Lines come from different studies, so protocols differ.
Target: Ephrin type-A receptor 8 (EPHA8, Homo sapiens, UniProt P29322)
Sequence (P29322 28-1005, as in one of the studies): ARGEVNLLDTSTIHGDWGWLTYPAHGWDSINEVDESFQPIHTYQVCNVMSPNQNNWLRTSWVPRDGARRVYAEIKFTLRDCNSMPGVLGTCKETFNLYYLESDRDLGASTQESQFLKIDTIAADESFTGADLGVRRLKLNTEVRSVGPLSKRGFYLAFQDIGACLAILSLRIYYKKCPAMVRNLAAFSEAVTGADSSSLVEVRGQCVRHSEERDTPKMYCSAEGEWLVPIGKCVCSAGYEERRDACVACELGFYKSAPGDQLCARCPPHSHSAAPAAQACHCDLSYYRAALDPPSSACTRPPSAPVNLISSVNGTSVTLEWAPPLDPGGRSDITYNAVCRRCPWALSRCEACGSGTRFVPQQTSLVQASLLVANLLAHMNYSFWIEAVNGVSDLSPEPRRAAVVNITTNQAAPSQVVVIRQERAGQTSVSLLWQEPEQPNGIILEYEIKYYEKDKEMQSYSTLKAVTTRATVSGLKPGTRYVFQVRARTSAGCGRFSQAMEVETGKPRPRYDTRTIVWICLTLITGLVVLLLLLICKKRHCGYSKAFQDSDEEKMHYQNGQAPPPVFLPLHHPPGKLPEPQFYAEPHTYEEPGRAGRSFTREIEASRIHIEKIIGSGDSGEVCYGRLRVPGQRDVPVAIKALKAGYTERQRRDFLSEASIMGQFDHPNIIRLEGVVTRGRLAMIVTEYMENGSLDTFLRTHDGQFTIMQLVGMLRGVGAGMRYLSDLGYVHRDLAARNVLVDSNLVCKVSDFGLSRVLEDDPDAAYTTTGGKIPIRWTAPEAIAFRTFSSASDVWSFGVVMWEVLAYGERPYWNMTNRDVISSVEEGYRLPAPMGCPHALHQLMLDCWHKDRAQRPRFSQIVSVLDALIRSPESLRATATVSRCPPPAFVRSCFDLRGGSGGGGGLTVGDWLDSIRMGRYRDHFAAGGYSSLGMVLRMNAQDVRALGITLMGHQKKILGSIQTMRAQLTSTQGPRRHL

With O=C(NCCCN1CCOCC1)c1ccc(Nc2ncc(Cl)c(-c3ccc(Cl)s3)n2)cc1 the remaining binding was 95% (binding; competition with immobilised ligand; 1 µM).
For Cc1noc([C@H]2C[C@@H](c3ccc(C(F)(F)F)cc3)CN(C(=O)N3CCS(=O)(=O)C3)C2)n1, the remaining binding was 100% (cell-free assay; competition with immobilised ligand; 1 µM).
The remaining binding of COc1ccnn2ncc(-c3ccnc(N(C)C)n3)c12 is reported as 100% (binding; 1 µM).
The remaining binding of CCOCCn1cc(C(=O)Nc2ccc(-n3nc(-c4cccnc4)cc3C(F)(F)F)cn2)ccc1=O is reported as 84% (cell-free assay; competition with immobilised ligand; 1 µM).
CC1CCCN1c1nccc(-c2cnn3ncccc23)n1 (centres unmarked) gave a remaining binding of 100% (binding; 1 µM).
C=CC(=O)N1CCC(C(=O)NCC(=O)N2CCN(c3nc(-c4cnc(N)nc4C(F)F)nc(N4CCOCC4)n3)CC2)CC1 gave a remaining binding of 100% (binding; competition with immobilised ligand; 1 µM).
FC(F)(F)Oc1cccc(-c2cnc3ccc(-c4ccncc4)nn23)c1 gave a remaining binding of 91% (cell-free assay; competition with immobilised ligand; 5 µM).
CN(C)c1nccc(-c2cnn3ncccc23)n1 has a remaining binding of 100% (binding; 1 µM).
Nc1ncc2c(n1)-c1c([nH]c3ccc(C#CC4CC4)cc13)CCCC2 has a remaining binding of 89% (binding; competition with immobilised ligand; 1 µM).
O=C(NCCCN1CCOCC1)c1ccc(Nc2nccc(-c3cc4ccccc4s3)n2)cc1 has a remaining binding of 96% (binding; competition with immobilised ligand; 1 µM).
COc1cnc(Nc2cccc(S(N)(=O)=O)c2)nc1N1CCN(c2ccccc2)CC1 has a remaining binding of 96% (binding; competition with immobilised ligand; 1 µM).
C[C@@H]1CN(c2cc(-c3n[nH]c4ccc(OC5(C)CC5)cc34)ncn2)C[C@H](C)O1 gave a remaining binding of 82% (cell-free assay; competition with immobilised ligand; 0.1 µM).
With Cc1cnc(Nc2ccc(C(=O)N3CCC(N4CCCC4)CC3)cc2)nc1-c1cc2ccccc2s1 the remaining binding was 100% (binding; competition with immobilised ligand; 1 µM).
For CCN1CCN(Cc2ccc(C(=O)Nc3ccc(C)c(Oc4ccc5c(c4)CC(=O)N5)c3)cc2C(F)(F)F)CC1, the remaining binding was 82% (binding; competition with immobilised ligand; 1 µM).
For Cc1nc(C2CCN(C(=O)c3ccc(OC(F)(F)F)cc3N)CC2)c2ncc(N3CCN(C)CC3)cc2n1, the remaining binding was 98% (cell-free assay; competition with immobilised ligand; 1 µM).
F[C@@H]1CCN(c2nccc(-c3cnn4ncccc34)n2)C1 gave a remaining binding of 92% (binding; 1 µM).
O=c1nc(-c2ccccn2)sc2ccccc12 has a remaining binding of 78% (cell-free assay; competition with immobilised ligand; 1 µM).
For O=C(Nc1c[nH]nc1C(=O)NC1CCNCC1)c1cc(F)cc(F)c1, the remaining binding was 100% (binding; competition with immobilised ligand; 1 µM).
The remaining binding of Nc1c(C(=O)NCc2ccc(C(=O)NCCCC3CCCCC3)cc2)cnn1-c1ccccc1 is reported as 100% (cell-free assay; competition with immobilised ligand; 0.1 µM).
With CN(CCCC(F)(F)F)c1nccc(-c2cnn3ncccc23)n1 the remaining binding was 93% (binding; 1 µM).
